Tests used:
[1] = tested on: MCF7; assay: Cytotoxicity against human MCF7 cells assessed as reduction in cell viability after 48 hrs by SRB assay; type: functional, cell-based; conditions: MCF7, 48 h
Procedure, shortened: (§1)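 SRB assay. Compounds active at 10 µM in the primary screen were retested at 1, 2.5 and 5 µM, and IC50 was calculated from these concentrations. The normal breast epithelial line fR2 was tested alongside the cancer lines.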

[2] = tested on: MIA PaCa-2; assay: Cytotoxicity against human MIAPaCa2 cells assessed as reduction in cell viability after 48 hrs by SRB assay; type: functional, cell-based; conditions: MIA PaCa-2, 48 h; procedure, shortened: as §1
[3] = Selectivity index, ratio of IC50 for human FR2 cells to IC50 for human MCF7 cells; type: functional
Procedure, shortened: (§2)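 Selectivity index is the IC50 in normal breast epithelial fR2 cells divided by the IC50 in each cancer line. All IC50 values come from the SRB assay.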

[4] = Cytotoxicity against human FR2 cells assessed as reduction in cell viability after 48 hrs by SRB assay; type: cell-based; conditions: FR2, 48 h; procedure, shortened: as §1
[5] = tested on: HCT-116; assay: Growth inhibition of human HCT116 cells at 10 uM after 48 hrs by SRB assay relative to control; type: functional; conditions: HCT-116, 48 h, read-out: GI
Procedure, shortened: (§3)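 Primary SRB screen of every compound at a single concentration of 10 µM. Growth inhibition is expressed relative to control.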

[6] = tested on: PC-3; assay: Growth inhibition of human PC3 cells at 10 uM after 48 hrs by SRB assay relative to control; type: functional; conditions: PC-3, 48 h, read-out: GI; procedure, shortened: as §3
[7] = tested on: MIA PaCa-2; assay: Growth inhibition of human MIAPaCa2 at 10 uM after 48 hrs by SRB assay relative to control; type: functional; conditions: MIA PaCa-2, 48 h, read-out: GI; procedure, shortened: as §3
[8] = tested on: MCF7; assay: Growth inhibition of human MCF7 cells at 10 uM after 48 hrs by SRB assay relative to control; type: functional; conditions: MCF7, 48 h, read-out: GI; procedure, shortened: as §3
[9] = tested on: A549; assay: Growth inhibition of human A549 cells at 10 uM after 48 hrs by SRB assay relative to control; type: functional; conditions: A549, 48 h, read-out: GI; procedure, shortened: as §3
[10] = tested on: HCT-116; assay: Cytotoxicity against human HCT116 cells assessed as reduction in cell viability after 48 hrs by SRB assay; type: functional, cell-based; conditions: HCT-116, 48 h; procedure, shortened: as §1
[11] = tested on: PC-3; assay: Cytotoxicity against human PC3 cells assessed as reduction in cell viability after 48 hrs by SRB assay; type: functional, cell-based; conditions: PC-3, 48 h; procedure, shortened: as §1
[12] = tested on: A549; assay: Cytotoxicity against human A549 cells assessed as reduction in cell viability after 48 hrs by SRB assay; type: functional, cell-based; conditions: A549, 48 h; procedure, shortened: as §1
[13] = Selectivity index, ratio of IC50 for human FR2 cells to IC50 for human A549 cells; type: functional; procedure, shortened: as §2
[14] = Selectivity index, ratio of IC50 for human FR2 cells to IC50 for human HCT116 cells; type: functional; procedure, shortened: as §2
[15] = Selectivity index, ratio of IC50 for human FR2 cells to IC50 for human PC3 cells; type: functional; procedure, shortened: as §2

Structure (SMILES)	IC50 [1] [µM]	IC50 [2] [µM]	Ratio IC50 [3]	IC50 [4] [µM]	inhibition of growth at 10 µM [5] [%]	inhibition of growth at 10 µM [6] [%]	inhibition of growth at 10 µM [7] [%]	inhibition of growth at 10 µM [8] [%]	inhibition of growth at 10 µM [9] [%]	IC50 [10] [µM]	IC50 [11] [µM]	IC50 [12] [µM]	Ratio IC50 [13]	Ratio IC50 [14]	Ratio IC50 [15]
C=C(C)[C@@H]1CC[C@]2(C(=O)O)CC[C@]3(C)[C@H](CC[C@@H]4[C@@]5(C)C/C(=C\c6ccsc6)[C@H](O)C(C)(C)[C@@H]5CC[C@]43C)[C@@H]12	1.71	> 10	6.461	11.1	62	35	70	79	72	> 10	> 10	> 10	–	–	–
C=C(C)[C@@H]1CC[C@]2(C(=O)O)CC[C@]3(C)[C@H](CC[C@@H]4[C@@]5(C)C/C(=C/C=C/c6ccccc6)C(=O)C(C)(C)[C@@H]5CC[C@]43C)[C@@H]12	7.2	> 10	1.825	13.1	66	71	48	84	93	5.8	7.8	3.4	3.864	2.265	1.684
C=C(C)[C@@H]1CC[C@]2(C(=O)O)CC[C@]3(C)[C@H](CC[C@@H]4[C@@]5(C)C/C(=C\c6ccc(Br)cc6)C(=O)C(C)(C)[C@@H]5CC[C@]43C)[C@@H]12	7.1	> 10	1.481	10.5	61	66	27	68	72	4.4	8.3	1.71	6.15	2.39	1.267
C=C(C)[C@@H]1CC[C@]2(C(=O)O)CC[C@]3(C)[C@H](CC[C@@H]4[C@@]5(C)C/C(=C\c6cccc(Br)c6)C(=O)C(C)(C)[C@@H]5CC[C@]43C)[C@@H]12	5.2	> 10	3.25	16.9	57	56	35	56	71	4.9	8.7	3.04	5.55	3.44	1.94
C=C(C)[C@@H]1CC[C@]2(C(=O)O)CC[C@]3(C)[C@H](CC[C@@H]4[C@@]5(C)CCC(=O)C(C)(C)[C@@H]5CC[C@]43C)[C@@H]12 [BETUNOLIC ACID]	> 10	> 10	–	16.2	49	43	36	43	62	> 10	> 10	5.7	2.838	–	–
C=C(C)[C@@H]1CC[C@]2(C(=O)O)CC[C@]3(C)[C@H](CC[C@@H]4[C@@]5(C)C/C(=C\c6cccnc6)[C@H](O)C(C)(C)[C@@H]5CC[C@]43C)[C@@H]12	3.9	5.8	3.18	12.4	65	26	63	72	71	5.04	> 10	3.4	3.65	2.46	–
C=C(C)[C@@H]1CC[C@]2(C(=O)O)CC[C@]3(C)[C@H](CC[C@@H]4[C@@]5(C)C/C(=C\c6ccc(F)c(Br)c6)[C@H](O)C(C)(C)[C@@H]5CC[C@]43C)[C@@H]12	6.4	> 10	4.021	25.7	57	31	40	72	65	8.4	> 10	4.9	5.253	3.064	–
C=C(C)[C@@H]1CC[C@]2(C(=O)O)CC[C@]3(C)[C@H](CC[C@@H]4[C@@]5(C)C/C(=C\c6c(Cl)cccc6Cl)[C@H](O)C(C)(C)[C@@H]5CC[C@]43C)[C@@H]12	> 10	> 10	–	13.3	40	38	38	56	40	> 10	> 10	> 10	–	–	–

Source: ChEMBL document CHEMBL4052644, “Synthesis of novel benzylidene analogues of betulinic acid as potent cytotoxic agents” (Eur J Med Chem, 2017)
